Published values of several laboratories.
Lines come from different studies, so protocols differ. pIC50: −log10 of the molar value.

| Structure (SMILES) | cell line | read-out | action | technique | time | setting | pIC50 |
| --- | --- | --- | --- | --- | --- | --- | --- |
| CCOc1nc(-c2cccc(O)c2)cc(-c2cc3cc(Cl)ccc3nc2N2CCOCC2)c1C#N | NFS-60 | cell growth or viability | – | MTT | 72 h | – | 6.95 |
| COc1cc2c3c(n(CCCNC(C)C)c(=O)c2cc1OC)-c1nc2c(cc1C3=O)OCO2 | Raji | cell growth or viability | – | MTS | 72 h | – | 6.74 |
| COc1ccc(-c2cc(-c3cc(OC)ccc3OC)c3c(=O)[nH]c(=O)[nH]c3n2)cc1 | HCT-116 | cell growth or viability | – | MTT | 48 h | – | 4.93 |
| CCCOc1nc(-c2cccc(O)c2)cc(-c2cc3cc(OC)ccc3nc2N2CCOCC2)c1C#N | NFS-60 | cell growth or viability | – | MTT | 72 h | – | 7.19 |
| C=C(F)C(=O)N1CCN(c2nc(OC[C@@H]3CCCN3C)nc3c2CCN(c2cccc4cccc(Cl)c24)C3)C[C@@H]1CC#N | PC-9 | cell growth or viability | – | ATP luminescence | – | – | 5.70 |
| NC(=O)c1ccncc1 | DH82 | PGE2 release | inhibitor | ELISA | 24 h | LPS-stimulated | < 3.70 |
| CC(C)c1ccccc1[C@@H]1CCCN1C1CC2(CCN(c3ccc(C(=O)NS(=O)(=O)c4ccc(NC[C@H]5CC[C@](C)(O)CC5)c([N+](=O)[O-])c4)c(Oc4cnc5[nH]ccc5c4)c3)CC2)C1 | DOHH-2 | cell growth or viability | – | ATP luminescence | 48 h | – | 8.19 |
| COc1cc2c(cc1OC)-c1cc3ccc(OC)c(OCCN)c3c[n+]1CC2 | PC-9 | cell growth or viability | – | MTT | 72 h | – | < 4.10 |
| O=C(CCO)NCc1ccccc1 | DH82 | NO release | inhibitor | Griess | 24 h | LPS-stimulated | 4.24 |
| COc1cc2c3c(n(CCCn4ccnc4)c(=O)c2cc1OC)-c1nc2c(cc1C3=O)OCO2 | Raji | cell growth or viability | – | MTS | 72 h | – | 6.69 |
| COCCC(=O)NCc1ccccc1 | DH82 | NO release | inhibitor | Griess | 24 h | LPS-stimulated | 3.77 |
| Cn1nnc2c(C(N)=O)ncn2c1=O | U-87 MG | cell growth or viability | – | trypan blue | 72 h | – | 4.30 |
| CCOc1nc(-c2cccc(O)c2)cc(-c2cc3ccccc3nc2N2CCOCC2)c1C#N | NFS-60 | cell growth or viability | – | MTT | 72 h | – | 7.07 |
| O=C(CCNNC(=O)c1ccncc1)NCc1ccccc1 | DH82 | PGE2 release | inhibitor | ELISA | 24 h | LPS-stimulated | < 3.70 |
| COc1ccc(-c2cc(-c3ccc(Br)cc3)c3c(=O)n(C)c(=O)n(C)c3n2)cc1 | HCT-116 | cell growth or viability | – | MTT | 48 h | – | 4.97 |
| C=CC(=O)N1CCN(c2nc(=O)n(-c3c(C)ccnc3C(C)C)c3nc(-c4c(O)cccc4F)c(F)cc23)[C@@H](C)C1 | PC-9 | cell growth or viability | – | ATP luminescence | – | – | < 5.00 |
| COc1cc2c3c(n(CCCNCCO)c(=O)c2cc1OC)-c1nc2c(cc1C3=O)OCO2 | Raji | cell growth or viability | – | MTS | 72 h | – | 6.88 |
| NCCC(=O)NCc1ccccc1 | DH82 | NO release | inhibitor | Griess | 24 h | LPS-stimulated | 3.80 |
| CN1Cc2c(N)cccc2C(=O)N1C1CCC(=O)NC1=O (stereo not shown) | NCI-H929 | cell growth or viability | – | CCK-8 | 96 h | – | > 6.48 |
